Measured values collected from several papers.
Lines come from different studies, so protocols differ.
Target: Serine/threonine-protein kinase Sgk3 (SGK3, Homo sapiens, UniProt Q96BR1)
Sequence (Q96BR1 1-496, as in one of the studies): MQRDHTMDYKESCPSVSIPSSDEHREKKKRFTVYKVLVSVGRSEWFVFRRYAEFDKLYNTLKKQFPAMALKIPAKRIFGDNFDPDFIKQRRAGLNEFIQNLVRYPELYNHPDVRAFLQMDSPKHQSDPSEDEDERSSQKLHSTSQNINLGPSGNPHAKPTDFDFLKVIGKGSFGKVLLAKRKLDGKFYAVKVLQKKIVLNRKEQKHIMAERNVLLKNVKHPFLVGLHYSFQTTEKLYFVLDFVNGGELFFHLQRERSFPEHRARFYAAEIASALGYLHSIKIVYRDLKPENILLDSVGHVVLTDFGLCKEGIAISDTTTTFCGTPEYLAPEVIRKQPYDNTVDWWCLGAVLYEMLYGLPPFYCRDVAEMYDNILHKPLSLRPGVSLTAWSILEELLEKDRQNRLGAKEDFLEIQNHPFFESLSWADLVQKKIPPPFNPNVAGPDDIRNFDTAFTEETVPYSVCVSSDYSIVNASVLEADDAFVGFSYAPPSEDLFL

Cn1cc(-c2cccc(N3CCc4c(sc5c4CC(C)(C)C5)C3=O)c2CO)cc(Nc2ccncn2)c1=O  inhibition (enzyme activity, inhibitor; 1 µM): 5%
O=c1[nH]c2ccccc2n1C1CCN(Cc2ccc(-c3[nH]c4cc5ncnc5cc4nc3-c3ccccc3)cc2)CC1  remaining signal (cell-free assay; 0.5 µM): 108%
Cn1cc(-c2cc(F)cc(N3CCn4c(cc5c4CCCC5)C3=O)c2CO)cc(Nc2ccc(N3CCN(C4COC4)CC3)cn2)c1=O  inhibition (enzyme activity, inhibitor; 0.1 µM): 14%
Nc1ncc(-c2nc(N3CCOCC3)nc(N3CCOCC3)n2)c(C(F)F)n1  remaining binding (binding, competition with immobilised ligand; 10 µM): 44%
COc1ncccc1-c1cnn2ccc(N3CCN(C(=O)OC(C)C)CC3)nc12  remaining binding (binding, competition with immobilised ligand; 1 µM): 100%
COc1cc(Nc2ncc(F)c(Nc3ccc4c(n3)NC(=O)C(C)(C)O4)n2)cc(OC)c1OC  inhibition (binding; 10 µM): 52%
Cn1cncc1[C@](O)(COc1ccc(C#N)cc1-c1ccc(OC(F)(F)F)cc1)c1ccc(C#N)cc1  remaining binding (cell-free assay, competition with immobilised ligand; 1 µM): 100%
Cc1nn(C)cc1-c1nc2c(N3CCN(Cc4ccc(Cl)cc4)CC3)c(Cl)cnc2[nH]1  remaining binding (binding, competition with immobilised ligand; 1 µM): 100%
CC(C)(C)c1cc(C=C(C#N)C#N)cc(Br)c1O  remaining activity (enzyme activity, inhibitor; 0.5 µM): 97.7%
